Measured values from ChEMBL document CHEMBL2029259, “Design, synthesis, and biological evaluation of novel conformationally constrained inhibitors targeting epidermal growth factor receptor threonine⁷⁹⁰ → methionine⁷⁹⁰ mutant” (J Med Chem, 2012).
Active and inactive are the calls of the source. No cut-off for these calls is given here.

How the values were obtained:
NCI-H1975 [1] = test: Antiproliferative activity against human NCI-H1975 cells harboring EGFR L858R/T790M mutant assessed as inhibition of colony formation after 9 days by crystal violet staining; format: functional, cell-based
Method in brief: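 H1975 cells seeded at 500 cells per 6-cm dish and grown 24 h, then treated at 0.1 to 10 nM. Medium with compound replaced every 3 days. After 9 days, fixed with 4% formaldehyde and stained with 0.2% crystal violet.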

A549 = test: Antiproliferative activity against human A549 cells expressing wild type EGFR coexpressing k-Ras mutant after 72 hrs by MTS assay; settings: A549, 72 h
[2] = Antiproliferative activity against human HL7702 cells expressing wilt type EGFR after 72 hrs by MTS assay; settings: L02, 72 h
[3] = biological target: Receptor tyrosine-protein kinase erbB-4 (Homo sapiens) (UniProt Q15303); test: Binding affinity to ErbB4 at 100 nM
HCC827 [4] = test: Induction of Cell cycle arrest in human HCC827 cells harboring EGFR del E746-A750 mutant assessed as G1 phase cells after 24 hrs by flow cytometry assay; format: functional, cell-based
Method in brief: (§1)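 Cells in six-well plates serum-starved 24 h to synchronize in G0−G1, then treated at indicated concentrations for 24 h. Lightly trypsinized and cell-cycle distribution analysed by flow cytometry.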

[5] = biological target: T1, Epidermal growth factor receptor (Homo sapiens, UniProt P00533, L858R/T790M); test: Inhibition of EGFR L858R/T790M mutant after 1.5 hr by FRET assay; format: protein assay
[6] = biological target: T2, Epidermal growth factor receptor (Homo sapiens, UniProt P00533); test: Binding affinity to EGFR
[7] = biological target: T3, Epidermal growth factor receptor (Homo sapiens, UniProt P00533, L858R); test: Inhibition of EGFR L858R mutant after 1.5 hr by FRET assay; format: protein assay
NCI-H1975 [8] = test: Induction of Cell cycle arrest in human NCI-H1975 cells harboring EGFR L858R/T790M mutant assessed as G1 phase cells after 24 hrs by flow cytometry assay; format: functional, cell-based; method in brief: as §1
[9] = biological target: Cyclin-G-associated kinase (Homo sapiens) (UniProt O14976); test: Binding affinity to GAK at 100 nM
[10] = biological target: T2, Epidermal growth factor receptor; test: Inhibition of EGFR after 1.5 hr by FRET assay
[11] = biological target: Tyrosine-protein kinase TXK (Homo sapiens) (UniProt P42681); test: Binding affinity to TXK at 100 nM
[12] = biological target: Tyrosine-protein kinase BTK (Homo sapiens) (UniProt Q06187); test: Binding affinity to BTK at 100 nM
HCC827 [13] = test: Induction of apoptosis in human HCC827 cells harboring EGFR del E746-A750 mutant after 48 hrs by flow cytometry assay
Mus musculus = test: Toxicity in SCID mouse assessed as weight loss at 10 mg/kg, po administered qd for 14 days relative to control; format: organism-based; set-up: dose 10 mg/kg, route oral; settings: in vivo, 336 h
Method in brief: (§2)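 Six-week-old SCID mice inoculated s.c. in the right flank with H1975 cells (2 × 10⁶/mouse). At mean tumour volume 380−420 mm³ (10−12 days), randomized n = 6/group. Oral dosing daily for 14 days, 0.1 mL/20 g, vehicle as control. Tumours measured every other day by caliper, volume = W²(L/2). Body weight monitored. Significance p < 0.05 versus vehicle.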

[14] = biological target: T4, Epidermal growth factor receptor (Homo sapiens, UniProt P00533, L861Q); test: Inhibition of EGFR L861Q mutant after 1.5 hr by FRET assay; format: protein assay
[15] = biological target: T4, Epidermal growth factor receptor; test: Binding affinity to EGFR L861Q mutant
[16] = biological target: Receptor tyrosine-protein kinase erbB-2 (Homo sapiens) (UniProt P04626); test: Binding affinity to ErbB2 at 100 nM
[17] = biological target: T1, Epidermal growth factor receptor; test: Binding affinity to EGFR L858R/T790M mutant
[18] = Cytotoxicity against human HLF1 cells after 72 hrs by MTS assay; format: cell-based; settings: hlf1, 72 h
Method in brief: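 MTS proliferation read-out at 490 nm after 72 h exposure, cell number set to give absorbance 1.3−2.2. Six concentrations, 0.1 nM to 10 μM, at least six parallels each, repeated at least four times. IC50 from nonlinear sigmoidal dose−response fit.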

[19] = biological target: Tyrosine-protein kinase Blk (Homo sapiens) (UniProt P51451); test: Binding affinity to BLK at 100 nM
[20] = biological target: T3, Epidermal growth factor receptor; test: Binding affinity to EGFR L858R mutant
[21] = biological target: T5, Epidermal growth factor receptor (Homo sapiens, UniProt P00533, T790M); test: Inhibition of EGFR T790M mutant after 1.5 hr by FRET assay; format: protein assay
NCI-H1975 [22] = test: Induction of apoptosis in human NCI-H1975 cells harboring EGFR L858R/T790M mutant after 48 hrs by flow cytometry assay
NCI-H1975 [23] = test: Antitumor activity against human NCI-H1975 cells xenografted in SCID mouse at 10 mg/kg, po administered qd for 14 days relative to control; format: functional, organism-based; set-up: dose 10 mg/kg; method in brief: as §2
NCI-H1975 [24] = test: Antitumor activity against human NCI-H1975 cells xenografted in SCID mouse at 30 mg/kg, po administered qd for 14 days relative to control; format: functional, organism-based; set-up: dose 30 mg/kg; method in brief: as §2
[25] = biological target: T5, Epidermal growth factor receptor; test: Binding affinity to EGFR T790M mutant
[26] = Toxicity in SCID mouse assessed as mortality at 10 mg/kg, po administered qd for 14 days relative to control; format: organism-based; set-up: dose 10 mg/kg, route oral; settings: in vivo, read-out: Activity
Method in brief: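 Six-week-old SCID mice bearing subcutaneous H1975 NSCLC xenografts (2 × 10⁶ cells, right flank) were randomized at 380−420 mm³ average tumour volume (10−12 days post implantation), n = 6/group. They were dosed orally once daily for 14 days with vehicle or compound (10 or 30 mg/kg; 0.1 mL/20 g body weight). Mortality and body weight were tracked during treatment against vehicle controls.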

T5 sequence (P00533 25-1210 T790M limits assumed): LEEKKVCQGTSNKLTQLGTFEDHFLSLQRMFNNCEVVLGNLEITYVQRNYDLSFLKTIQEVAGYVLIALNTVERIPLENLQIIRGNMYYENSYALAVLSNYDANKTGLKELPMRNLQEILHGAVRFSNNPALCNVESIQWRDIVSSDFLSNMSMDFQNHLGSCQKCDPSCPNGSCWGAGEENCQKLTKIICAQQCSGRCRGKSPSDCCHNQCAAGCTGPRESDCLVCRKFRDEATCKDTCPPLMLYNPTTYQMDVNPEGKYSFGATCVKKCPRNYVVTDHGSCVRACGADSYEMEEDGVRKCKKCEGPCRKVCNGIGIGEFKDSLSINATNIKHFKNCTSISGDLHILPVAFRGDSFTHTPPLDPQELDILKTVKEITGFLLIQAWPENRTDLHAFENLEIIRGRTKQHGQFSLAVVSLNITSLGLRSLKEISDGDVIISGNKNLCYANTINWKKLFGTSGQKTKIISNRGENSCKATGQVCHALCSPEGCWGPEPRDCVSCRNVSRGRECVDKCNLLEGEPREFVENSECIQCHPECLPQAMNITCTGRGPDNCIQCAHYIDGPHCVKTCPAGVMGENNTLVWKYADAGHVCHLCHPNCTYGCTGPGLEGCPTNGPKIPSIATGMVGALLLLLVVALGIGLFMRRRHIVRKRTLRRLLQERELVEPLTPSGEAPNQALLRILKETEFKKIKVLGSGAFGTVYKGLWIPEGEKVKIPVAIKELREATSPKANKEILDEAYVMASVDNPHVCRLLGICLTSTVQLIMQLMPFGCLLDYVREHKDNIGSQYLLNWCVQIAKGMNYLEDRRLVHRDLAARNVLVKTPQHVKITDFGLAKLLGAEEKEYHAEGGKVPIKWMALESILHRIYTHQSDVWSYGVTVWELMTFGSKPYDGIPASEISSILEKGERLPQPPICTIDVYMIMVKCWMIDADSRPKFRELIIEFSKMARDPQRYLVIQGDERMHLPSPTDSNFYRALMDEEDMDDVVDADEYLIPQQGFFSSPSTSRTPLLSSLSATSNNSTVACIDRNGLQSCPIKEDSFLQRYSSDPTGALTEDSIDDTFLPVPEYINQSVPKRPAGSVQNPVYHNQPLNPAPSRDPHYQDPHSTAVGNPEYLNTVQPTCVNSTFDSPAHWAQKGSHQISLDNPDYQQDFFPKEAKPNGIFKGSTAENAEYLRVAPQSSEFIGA
T3 sequence (P00533 25-1210 L858R limits assumed): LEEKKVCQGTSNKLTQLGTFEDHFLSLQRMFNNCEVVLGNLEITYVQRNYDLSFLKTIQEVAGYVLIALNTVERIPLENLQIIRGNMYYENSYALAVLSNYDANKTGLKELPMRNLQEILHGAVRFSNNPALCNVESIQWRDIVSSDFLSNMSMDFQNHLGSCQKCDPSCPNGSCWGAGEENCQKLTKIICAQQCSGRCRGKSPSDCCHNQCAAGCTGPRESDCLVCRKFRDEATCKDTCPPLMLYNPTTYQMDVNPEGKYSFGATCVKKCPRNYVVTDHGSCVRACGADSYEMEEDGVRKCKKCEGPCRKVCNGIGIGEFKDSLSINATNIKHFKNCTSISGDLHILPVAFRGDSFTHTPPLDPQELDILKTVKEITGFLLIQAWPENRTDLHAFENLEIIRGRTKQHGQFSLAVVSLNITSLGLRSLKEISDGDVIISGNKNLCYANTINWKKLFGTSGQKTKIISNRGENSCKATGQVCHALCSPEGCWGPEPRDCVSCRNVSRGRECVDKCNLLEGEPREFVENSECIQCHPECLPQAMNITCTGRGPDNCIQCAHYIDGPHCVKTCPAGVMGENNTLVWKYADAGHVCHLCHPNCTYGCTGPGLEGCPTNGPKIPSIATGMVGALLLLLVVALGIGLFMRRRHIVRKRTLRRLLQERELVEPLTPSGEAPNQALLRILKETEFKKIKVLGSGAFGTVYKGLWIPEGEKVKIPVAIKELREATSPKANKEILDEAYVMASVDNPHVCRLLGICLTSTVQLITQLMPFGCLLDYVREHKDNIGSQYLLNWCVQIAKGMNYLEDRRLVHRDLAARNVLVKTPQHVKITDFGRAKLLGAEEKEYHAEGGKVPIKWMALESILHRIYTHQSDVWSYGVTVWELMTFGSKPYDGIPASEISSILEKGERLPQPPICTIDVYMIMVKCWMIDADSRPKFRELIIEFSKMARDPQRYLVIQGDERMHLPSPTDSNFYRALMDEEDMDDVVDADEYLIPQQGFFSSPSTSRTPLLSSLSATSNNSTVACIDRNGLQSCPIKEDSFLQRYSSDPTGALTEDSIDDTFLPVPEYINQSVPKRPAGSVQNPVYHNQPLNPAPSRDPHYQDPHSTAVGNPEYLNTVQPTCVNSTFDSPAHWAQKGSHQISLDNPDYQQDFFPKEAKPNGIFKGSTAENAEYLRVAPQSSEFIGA
T1 sequence (P00533 25-1210 T790M/L858R limits assumed): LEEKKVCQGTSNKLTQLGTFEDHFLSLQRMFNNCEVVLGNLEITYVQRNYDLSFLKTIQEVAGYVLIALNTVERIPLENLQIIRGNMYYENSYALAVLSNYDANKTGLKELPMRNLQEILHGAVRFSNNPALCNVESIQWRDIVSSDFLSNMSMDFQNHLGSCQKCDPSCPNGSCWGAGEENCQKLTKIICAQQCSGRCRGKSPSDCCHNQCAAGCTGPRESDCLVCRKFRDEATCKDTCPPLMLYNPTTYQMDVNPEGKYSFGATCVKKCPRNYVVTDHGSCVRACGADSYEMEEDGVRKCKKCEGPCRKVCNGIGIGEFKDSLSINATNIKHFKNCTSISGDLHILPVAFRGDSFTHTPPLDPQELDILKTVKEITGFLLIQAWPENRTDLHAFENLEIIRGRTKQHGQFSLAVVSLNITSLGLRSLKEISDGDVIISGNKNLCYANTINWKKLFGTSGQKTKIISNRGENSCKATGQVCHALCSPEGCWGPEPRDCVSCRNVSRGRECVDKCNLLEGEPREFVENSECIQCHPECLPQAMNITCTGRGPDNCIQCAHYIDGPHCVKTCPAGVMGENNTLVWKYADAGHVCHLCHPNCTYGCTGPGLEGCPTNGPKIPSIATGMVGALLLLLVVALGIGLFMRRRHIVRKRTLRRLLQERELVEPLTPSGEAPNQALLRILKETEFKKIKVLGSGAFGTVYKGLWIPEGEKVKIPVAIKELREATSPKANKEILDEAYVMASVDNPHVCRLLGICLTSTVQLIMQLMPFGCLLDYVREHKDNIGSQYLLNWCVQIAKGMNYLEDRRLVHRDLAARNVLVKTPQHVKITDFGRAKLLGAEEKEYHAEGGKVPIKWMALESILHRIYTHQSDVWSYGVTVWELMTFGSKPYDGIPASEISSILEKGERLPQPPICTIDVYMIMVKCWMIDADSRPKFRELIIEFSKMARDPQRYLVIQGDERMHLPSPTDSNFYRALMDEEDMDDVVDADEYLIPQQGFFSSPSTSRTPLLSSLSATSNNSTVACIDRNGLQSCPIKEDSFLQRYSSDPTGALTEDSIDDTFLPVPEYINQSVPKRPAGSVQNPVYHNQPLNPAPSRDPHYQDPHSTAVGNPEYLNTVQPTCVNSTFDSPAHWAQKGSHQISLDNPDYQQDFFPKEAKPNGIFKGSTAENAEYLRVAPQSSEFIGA
T4 sequence (P00533 25-1210 L861Q limits assumed): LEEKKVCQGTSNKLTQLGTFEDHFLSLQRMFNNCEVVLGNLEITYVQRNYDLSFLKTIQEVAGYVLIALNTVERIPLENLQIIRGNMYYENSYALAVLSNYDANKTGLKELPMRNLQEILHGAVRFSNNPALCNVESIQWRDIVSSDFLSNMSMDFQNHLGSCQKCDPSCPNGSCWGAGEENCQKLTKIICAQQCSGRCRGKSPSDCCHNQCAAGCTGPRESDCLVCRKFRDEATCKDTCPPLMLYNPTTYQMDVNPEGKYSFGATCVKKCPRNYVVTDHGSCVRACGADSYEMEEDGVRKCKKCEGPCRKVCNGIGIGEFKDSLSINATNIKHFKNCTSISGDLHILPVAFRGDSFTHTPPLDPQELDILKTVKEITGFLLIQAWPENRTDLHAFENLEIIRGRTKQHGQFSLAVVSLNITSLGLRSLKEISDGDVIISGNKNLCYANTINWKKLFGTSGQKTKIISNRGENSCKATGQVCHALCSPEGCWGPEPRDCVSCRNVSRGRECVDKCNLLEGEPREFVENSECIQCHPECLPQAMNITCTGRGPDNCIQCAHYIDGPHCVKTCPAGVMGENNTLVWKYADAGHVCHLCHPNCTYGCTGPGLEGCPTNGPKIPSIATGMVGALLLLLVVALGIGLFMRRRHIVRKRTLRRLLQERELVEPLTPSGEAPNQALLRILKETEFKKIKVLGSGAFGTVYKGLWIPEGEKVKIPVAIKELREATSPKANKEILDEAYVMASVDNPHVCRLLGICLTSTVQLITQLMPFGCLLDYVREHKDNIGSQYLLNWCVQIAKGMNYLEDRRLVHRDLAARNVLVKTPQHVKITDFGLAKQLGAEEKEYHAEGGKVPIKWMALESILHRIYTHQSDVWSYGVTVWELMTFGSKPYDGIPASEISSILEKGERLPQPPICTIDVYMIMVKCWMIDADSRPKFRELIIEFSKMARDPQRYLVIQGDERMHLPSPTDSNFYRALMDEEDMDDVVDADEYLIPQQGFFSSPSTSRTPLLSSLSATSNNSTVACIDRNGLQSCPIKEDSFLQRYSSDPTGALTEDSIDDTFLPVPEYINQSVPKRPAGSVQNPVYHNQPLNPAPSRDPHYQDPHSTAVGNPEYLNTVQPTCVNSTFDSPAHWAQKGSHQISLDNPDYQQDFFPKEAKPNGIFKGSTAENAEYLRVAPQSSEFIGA

With `C=CC(=O)Nc1cccc(N2C(=O)N(Cc3ccccc3)Cc3cnc(Nc4ccc(N5CCN(C)CC5)cc4OC)nc32)c1` as the compound, how does the inhibition (NCI-H1975 [1]) read?
Its inhibition is “Dose-dependent effect”.

And the IC50 (A549)?
Its IC50 is 2660 nM.

What about the IC50 [2] of the same compound?
Its IC50 is 2390 nM.

What about the Activity [3] of the same compound?
The Activity was “Active”.

And the Activity (HCC827 [4])?
Its Activity is “Active”.

What about the IC50 [5] of the same compound?
Its IC50 is 0.93 nM.

And the Kd [6]?
The Kd was 1.2 nM.

What about the IC50 [7] of the same compound?
The IC50 was 0.38 nM.

What about the Activity (NCI-H1975 [8]) of the same compound?
Its Activity is “Active”.

What about the Activity [9] of the same compound?
The Activity was “Active”.

And the IC50 [10]?
Its IC50 is 0.29 nM.

And the Activity [11]?
The Activity was “Active”.

And the Activity [12]?
Its Activity is “Active”.

And the Activity (HCC827 [13])?
The Activity was “Active”.

What about the Activity (Mus musculus) of the same compound?
The Activity was < 5%.

What about the IC50 [14] of the same compound?
The IC50 was 0.72 nM.

What about the Kd [15] of the same compound?
Its Kd is 0.68 nM.

And the Activity [16]?
Its Activity is “Active”.

What about the Kd [17] of the same compound?
Its Kd is 0.3 nM.

And the Activity [18]?
Its Activity is “Non-toxic”.

And the Activity [19]?
Its Activity is “Active”.

And the Kd [20]?
The Kd was 1.3 nM.

What about the IC50 [21] of the same compound?
Its IC50 is 0.67 nM.

And the Activity (NCI-H1975 [22])?
The Activity was “Active”.

And the Activity (NCI-H1975 [23])?
Its Activity is “inactive”.

What about the Activity (NCI-H1975 [24]) of the same compound?
Its Activity is “Active”.

What about the Kd [25] of the same compound?
Its Kd is 0.29 nM.

And the mortality at 336 h [26]?
Its mortality at 336 h is < 5%.
